Active and inactive are the calls of the source. The calls are words filed in the database; no cut-off is given here.

The subject of one data set is Mus musculus. The data set can be described thus: Toxicity in ip dosed C3H/DBA2F1 hybrid mouse allografted with mouse L1210 cells administered for 5 days measured up to 8 days. The format is organism-based. The settings on record: in vivo. The essentials: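 C3H/DBA2 F1 hybrid mice (18.5–22.5 g) bearing ip 10^5 L1210 cells were dosed ip once daily for 5 days, starting 24 h after inoculation, at 0.2 mL per dose. Doses were spaced 0.05 log units apart. Deaths before day 8 were taken as drug toxicity, and the dose lethal to 10% of animals (LD10) was derived.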

A short description of data set [1]: Logarithmic function of the retardation factor value of compound by reverse phase chromatography analysis. The format is physicochemical. In short, it runs like this:
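Lipophilic-hydrophilic balance read by reversed-phase TLC, using a system described in an earlier report. R_m is calculated as log(1/R_f − 1). Each quoted figure is the mean of at least three determinations.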

The subject of the next data set is L1210. The data set can be described thus: Antitumor activity against mouse L1210 cells allografted in C3H/DBA2F1 hybrid mouse assessed as maximum increase of host life span administered as ip for 5 days relative to control. Format: functional. The essentials: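 Mice (C3H/DBA2 F1 hybrid, 18.5–22.5 g; six per dose level) were inoculated ip with 10^5 L1210 cells. Ip treatment ran once daily on days 1–5, starting 24 h after inoculation, in 0.2 mL per dose. Doses were spaced 0.09 log units apart. ILS = T/C% − 100, significant if above 25%. Significant ILS values were regressed on log dose, and ILSmax was read at the LD10.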

With `NC(=O)c1ccc(Nc2c3ccccc3nc3ccccc23)cc1`, the LD10 with Mus musculus amounted to 182 mg/kg. In data set [1], the Rm is -0.25. The “log(ILSmax)” value in the data set with L1210 was below 1.3.
In turn, `CCCCCCS(=O)(=O)Nc1ccc(Nc2c3ccccc3nc3cc(NC(C)=O)ccc23)cc1` returned an LD10 with Mus musculus of 21 mg/kg. In data set [1], this compound registered a Rm of 0.7. In the data set on L1210, the ILSmax is on record as 43% and the “log(ILSmax)” value is given as 1.63.
On the same counts, the results for `CCS(=O)(=O)Nc1ccc(Nc2c3ccccc3nc3cc(NC(C)=O)ccc23)cc1` are 28 mg/kg, 0.1, 115% and 2.06.
On the same counts, the results for `CCc1cccc2c(Nc3ccc(CCC(=O)O)cc3)c3ccccc3nc12.Cl` are 200 mg/kg, 0.66, 130% and 2.11.
On the same counts, the results for `CCCCS(=O)(=O)Nc1ccc(Nc2c3ccccc3nc3cc(NC(C)=O)ccc23)cc1` are 39 mg/kg, 0.46, 84% and 1.92.
The compound `CNc1ccc2c(Nc3ccc(CCCC(=O)O)cc3)c3ccccc3nc2c1.Cl` returned an LD10 with Mus musculus of 400 mg/kg. Further, the Rm in data set [1] worked out at 0.67. Moreover, in the data set with L1210, the ILSmax amounted to 35% and the “log(ILSmax)” value stood at 1.54.
On the same counts, the results for `Cl.O=S(=O)(Cc1ccc(Nc2c3ccccc3nc3ccccc23)cc1)Nc1ccccn1` are 370 mg/kg, -0.04, 99% and 2.
Compound `NS(=O)(=O)c1ccc(Nc2c3ccccc3nc3ccccc23)cc1` yielded an LD10 with Mus musculus above 500 mg/kg. The compound further gave a Rm in data set [1] of -0.57. For the same compound, in the data set on L1210, the ILSmax entry is “inactive”.
Take `CS(=O)(=O)O.NC(=O)CCCCCCCc1ccc(Nc2c3ccccc3nc3ccccc23)cc1`: the LD10 with Mus musculus worked out at 120 mg/kg. The compound further came in with a Rm in data set [1] of 0.68. In the data set on L1210, the ILSmax was 53% and the “log(ILSmax)” value was 1.72.
The matching figures for `CNc1ccc2c(Nc3ccc(OCCCC(=O)O)cc3)c3ccccc3nc2c1.Cl`: above 500 mg/kg, 0.61, 30% and above 1.48.
As for `CCCCCS(=O)(=O)Nc1ccc(Nc2c3ccccc3nc3ccccc23)cc1.Cl`, the LD10 in the data set with Mus musculus worked out at 70 mg/kg. In data set [1], the Rm is 0.66. Further, in the data set on L1210, the ILSmax was 55%.
In the data set on Mus musculus, `NC(=O)CCCc1ccc(Nc2c3ccccc3nc3ccccc23)cc1` returned an LD10 of 85 mg/kg. This compound had a Rm in data set [1] of 0.09. Moreover, in the data set on L1210, the ILSmax was 122% and the “log(ILSmax)” value turned out to be 2.09.
Take `CCCS(=O)(=O)Nc1ccc(Nc2c3ccccc3nc3cc(NC(C)=O)ccc23)cc1`: the LD10 in the data set with Mus musculus was 33 mg/kg. Further, the Rm in data set [1] is 0.3. In the data set on L1210, the ILSmax is on record as 115% and the “log(ILSmax)” value was 2.06.
In the data set with Mus musculus, `O=C(O)c1ccc(Nc2c3ccccc3nc3ccccc23)cc1` gave an LD10 of 72 mg/kg. In data set [1], this compound displayed a Rm of 0.27. For the same compound, in the data set with L1210, the ILSmax was 130% and the “log(ILSmax)” value is recorded as 2.11.
As for `CCCCS(=O)(=O)Nc1ccc(Nc2c3ccccc3nc3ccccc23)cc1`, the LD10 in the data set with Mus musculus amounted to 350 mg/kg. Moreover, the Rm in data set [1] amounted to 0.56. Also, the ILSmax with L1210 is on record as 66%.
`CC(=O)Nc1ccc2c(=Nc3ccc(CCC(=O)O)cc3)c3ccccc3[nH]c2c1.Cl`: the LD10 with Mus musculus stood at 145 mg/kg. In data set [1], the Rm was determined as 0.27. The “log(ILSmax)” value in the data set with L1210 was below 1.3.
Compound `CS(=O)(=O)O.NC(=O)Cc1ccc(Nc2c3ccccc3nc3ccccc23)cc1` had an LD10 with Mus musculus of 55 mg/kg. The same compound came in with a Rm in data set [1] of -0.33. In the data set on L1210, the ILSmax stood at 64% and the “log(ILSmax)” value is reported as 1.81.
In the data set with Mus musculus, `CNc1ccc2c(Nc3ccc(NS(C)(=O)=O)cc3OC)c3ccccc3nc2c1.Cl` displayed an LD10 of 1.3 mg/kg. For the same compound, in data set [1], the Rm came to 0.17. In the data set with L1210, the ILSmax came to 94% and the “log(ILSmax)” value was 1.97.
On the same counts, the results for `CCCCCS(=O)(=O)Nc1ccc(Nc2c3ccccc3nc3cc(NC(C)=O)ccc23)cc1` are 40 mg/kg, 0.59, 61% and 1.78.
On the same counts, the results for `CNc1ccc2c(Nc3ccc(NS(C)(=O)=O)cc3)c3ccccc3nc2c1.Cl` are 7 mg/kg, -0.01, 103% and 2.01.
For `Cl.O=C(O)CCc1ccc(Nc2c3ccccc3nc3ccccc23)cc1`, the LD10 in the data set with Mus musculus was determined as 125 mg/kg. Moreover, the Rm in data set [1] is on record as 0.44. Besides, in the data set with L1210, the ILSmax was 163% and the “log(ILSmax)” value is on record as 2.21.
For the compound `NC(=O)CCc1ccc(Nc2c3ccccc3nc3ccccc23)cc1`, the LD10 in the data set on Mus musculus stood at 75 mg/kg. This compound also came in with a Rm in data set [1] of -0.17. Further, in the data set on L1210, the ILSmax was found to be 84% and the “log(ILSmax)” value worked out at 1.92.
On the same counts, the results for `NC(=O)CCCCCCc1ccc(Nc2c3ccccc3nc3ccccc23)cc1` are 110 mg/kg, 0.58, 71% and 1.85.
As to `Cc1cccc2c(Nc3ccc(CCC(=O)O)cc3)c3ccccc3nc12`, in the data set with Mus musculus, the LD10 is 32 mg/kg. The Rm in data set [1] turned out to be 0.46. Besides, in the data set with L1210, the ILSmax amounted to 124% and the “log(ILSmax)” value is reported as 2.09.
On the same counts, the results for `Cc1cccc2c(Nc3ccc(CC(=O)O)cc3)c3ccccc3nc12` are 95 mg/kg, 0.3, 80% and 1.9.
On the same counts, the results for `O=C(O)CCCCc1ccc(Nc2c3ccccc3nc3ccccc23)cc1` are 125 mg/kg, 0.64, 187% and 2.27.
In the data set with Mus musculus, `CCCS(=O)(=O)Nc1ccc(Nc2c3ccccc3nc3ccccc23)cc1` had an LD10 of 350 mg/kg. Besides, in data set [1], the Rm was 0.43. In the data set on L1210, the ILSmax is 82%.
In the data set with Mus musculus, `CS(=O)(=O)O.NC(=O)CCCCCc1ccc(Nc2c3ccccc3nc3ccccc23)cc1` displayed an LD10 of 125 mg/kg. Besides, in data set [1], the Rm amounted to 0.41. Further, in the data set with L1210, the ILSmax came out at 97% and the “log(ILSmax)” value is given as 1.99.
In the data set on Mus musculus, `CCS(=O)(=O)Nc1ccc(Nc2c3ccccc3nc3ccccc23)cc1` displayed an LD10 of 330 mg/kg. In data set [1], this compound showed a Rm of 0.25. For the same compound, the ILSmax in the data set with L1210 was found to be 98%.
As to `Cl.O=C(O)CCCCCCCc1ccc(Nc2c3ccccc3nc3ccccc23)cc1`, the LD10 in the data set on Mus musculus came out at 95 mg/kg. Further, in data set [1], the Rm is 0.82. In addition, in the data set on L1210, the ILSmax was 75% and the “log(ILSmax)” value was found to be 1.88.
Turning to `CC(=O)Nc1ccc2c(Nc3ccc(NS(C)(=O)=O)cc3)c3ccccc3nc2c1`, in the data set with Mus musculus, the LD10 was determined as 19 mg/kg. Also, in data set [1], the Rm is reported as -0.12. Besides, the ILSmax with L1210 is reported as 145%.
`O=C(O)CCCCCCc1ccc(Nc2c3ccccc3nc3ccccc23)cc1` yielded an LD10 in the data set with Mus musculus of 90 mg/kg. The compound also came in with a Rm in data set [1] of 0.79. Also, in the data set on L1210, the ILSmax is on record as 74% and the “log(ILSmax)” value was 1.87.
In the case of `CS(=O)(=O)Nc1ccc(Nc2c3ccccc3nc3ccccc23)cc1`, the LD10 in the data set on Mus musculus was determined as 66 mg/kg. In data set [1], the Rm stood at 0. In the data set on L1210, the ILSmax stood at 131%.
With `O=C(O)Cc1ccc(Nc2c3ccccc3nc3ccccc23)cc1`, the LD10 in the data set on Mus musculus amounted to 450 mg/kg. For the same compound, the Rm in data set [1] is given as 0.23. For the same compound, in the data set on L1210, the ILSmax is 22% and the “log(ILSmax)” value is recorded as 1.34.
Consider `NS(=O)(=O)CCc1ccc(Nc2c3ccccc3nc3ccccc23)cc1`, for which, in the data set with Mus musculus, the LD10 came to 80 mg/kg. In data set [1], this compound returned a Rm of -0.2. Further, in the data set on L1210, the ILSmax came out at 68% and the “log(ILSmax)” value is 1.83.
As for `CS(=O)(=O)O.NC(=O)CCCCc1ccc(Nc2c3ccccc3nc3ccccc23)cc1`, the LD10 in the data set on Mus musculus stood at 110 mg/kg. The Rm in data set [1] is 0.25. Also, in the data set on L1210, the ILSmax was 82% and the “log(ILSmax)” value came out at 1.91.
`CC(=O)Nc1ccc2c(Nc3ccc(CCCCCC(=O)O)cc3)c3ccccc3nc2c1.Cl` returned an LD10 in the data set with Mus musculus above 500 mg/kg. For the same compound, in data set [1], the Rm was 0.54. For the same compound, in the data set with L1210, the ILSmax result is “inactive”.
Regarding `CS(=O)(=O)O.NC(=O)CCCCCCCCc1ccc(Nc2c3ccccc3nc3ccccc23)cc1`, in the data set on Mus musculus, the LD10 was 60 mg/kg. Also, the Rm in data set [1] came out at 0.77. In the data set on L1210, the ILSmax was found to be 25% and the “log(ILSmax)” value is given as 1.4.
In the data set on Mus musculus, `Cl.NS(=O)(=O)Cc1ccc(Nc2c3ccccc3nc3ccccc23)cc1` returned an LD10 of 62 mg/kg. In data set [1], the Rm is -0.36. In addition, in the data set with L1210, the ILSmax worked out at 53% and the “log(ILSmax)” value was 1.72.
On the same counts, the results for `CCc1cccc2c(Nc3ccc(CC(=O)O)cc3)c3ccccc3nc12` are 200 mg/kg, 0.52, 200% and 2.3.

For the origin of these results see ChEMBL document CHEMBL3244004, “Potential antitumor agents. 27. Quantitative structure--antileukemic (L1210) activity relationships for the omega-[4-(9-acridinylamino)phenyl]alkanoic acids” (J Med Chem, 1978).
